Paper PMC4425413 (The Biochemical journal, 2015)

Legend:
HeLa cells = experiment: STS-induced apoptosis; format: cell-based; settings: 100 nM STS 20 h without the peptides
Outline: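 HeLa cells in DMEM + 10% FBS, grown to 70%–80% confluence. Apoptosis induced with 100 nM staurosporine for 20 h; untreated cells as control. Early apoptosis scored by Annexin V–FITC staining, late apoptosis by TUNEL, as percentage of cells. Means + S.D. from three independent experiments.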

[1] = test system: selenite-induced cataracts in rats; experiment: Selenite cataract in rat pups; format: in vivo, Sprague–Dawley rat; settings: selenite alone compared with untreated controls

Structure (SMILES): CN[C@@H]1C[C@H]2O[C@@](C)([C@@H]1OC)n1c3ccccc3c3c4c(c5c6ccccc6n2c5c31)C(=O)NC4 [STS, staurosporine]
- early-stage apoptosis (% of the cells), inducer alone (HeLa cells; Annexin V–FITC): 14%
- late stage apoptosis (% of the cells), inducer alone (HeLa cells; TUNEL): 5%

Structure (SMILES): O=[Se]([O-])[O-].[Na+].[Na+] [sodium selenite]
- total soluble lens proteins, selenite alone ([1]; Fig 9B): reduction
- lens GSH content, selenite alone ([1]; Fig 9C): reduction
